The structures appear in SMILES notation. Active and inactive are the calls of the source. The rule behind the calls is not given here.

Here are results for 51 compounds from ChEMBL document CHEMBL1145996 (J Med Chem, 2003).

Common to all, as to assay type: functional, organism-based
Experiment [1] concerns Plasmodium falciparum. Description: In vitro antimalarial activity against chloroquine-resistant Plasmodium falciparum W2 Indochina. The gist of the method: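 Asynchronous P. falciparum cultures (2% hematocrit, 2% parasitemia) given compound dilutions in DMSO or RPMI-1640, incubated 48 h at 37°C under 90% N2/5% CO2/5% O2 in humidified chamber. Growth read as parasite lactate dehydrogenase activity with Malstat reagent. At least six concentrations, each in duplicate; medium and RBC controls on each plate.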

Experiment [2] relates to Plasmodium falciparum. Description: In vitro antimalarial activity against chloroquine-sensitive Plasmodium falciparum D6 Sierra Leone.
The test system of experiment [3] is Leishmania donovani. Description: Antileishmanial activity of compound against leishmania donovani was determined in luciferase assay. Summed up: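 Transgenic Leishmania donovani promastigotes expressing firefly luciferase, 2×10^6 cell/mL, exposed to compound dilutions in 96-well plates at 26°C for 72 h; growth read by luciferase luminescence (Steady Glo). At least six concentrations, each in duplicate; mean values used for growth inhibition curves and IC50. Pentamidine and amphotericin B as standards.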

The test system of experiment [4] is Leishmania donovani. Description: Antileishmanial activity of compound against leishmania donovani was determined in luciferase assay; Not active.

Take `C[C@@H]1CC[C@H]2[C@@H](CCCc3ccccc3)C(=O)O[C@@H]3O[C@@]4(C)CCC1[C@]32OO4` (some centres not stated): the results for the half-maximal inhibitory concentration (IC50) with Plasmodium falciparum [1], in the experiment with Plasmodium falciparum [2] and in the experiment on Leishmania donovani [3] were 0.0013 µM, 0.0047 µM and 11.6 µM, respectively. `C[C@@H]1CC[C@H]2[C@@H](CCCc3cc(C(F)(F)F)cc(C(F)(F)F)c3)C(O)O[C@@H]3O[C@@]4(C)CC[C@@H]1[C@]32OO4` (some centres not stated): the NA result in the experiment on Leishmania donovani [4] was “inactive”. Take `C[C@@H]1CC[C@H]2[C@@H](CCCc3ccc(S(C)(=O)=O)cc3)C(=O)O[C@@H]3O[C@@]4(C)CC[C@@H]1[C@]32O4`: in the experiment with Leishmania donovani [4], the NA entry is “inactive”. In the case of `C[C@@H]1CC[C@H]2[C@@H](CCCc3cc(C(F)(F)F)cc(C(F)(F)F)c3)C(=O)O[C@@H]3O[C@@]4(C)CC[C@@H]1[C@]32O4`, the NA result with Leishmania donovani [4] is “inactive”. With `C[C@@H]1CC[C@H]2[C@@H](CCCc3ccc(N(C)C)cc3)CO[C@@H]3O[C@@]4(C)CC[C@@H]1[C@]32OO4`, the IC50 came out at 0.0143 µM with Plasmodium falciparum [1], 0.0165 µM in the experiment on Plasmodium falciparum [2] and 36 µM in the experiment on Leishmania donovani [3].

In the case of `C[C@@H]1CC[C@H]2[C@@H](CCCc3ccc(C(F)(F)F)cc3)CO[C@@H]3O[C@@]4(C)CC[C@@H]1[C@]32OO4`, the IC50 with Leishmania donovani [3] is 1.8 µM. `C[C@@H]1CC[C@H]2[C@@H](CCCc3cccc(Cl)c3)CO[C@@H]3O[C@@]4(C)CC[C@@H]1[C@]32O4`: the NA result with Leishmania donovani [4] is “inactive”. Turning to `C[C@@H]1CC[C@H]2[C@@H](C)C(=O)O[C@@H]3O[C@@]4(C)CC[C@@H]1[C@]32O4`, the NA result in the experiment with Leishmania donovani [4] was “inactive”. In the case of `C[C@@H]1CC[C@H]2[C@@H](CCCc3ccc(N(C)C)cc3)C(=O)O[C@@H]3O[C@@]4(C)CCC1[C@]32OO4` (some centres not stated), the IC50 is 0.0113 µM in the experiment on Plasmodium falciparum [1], 0.0278 µM with Plasmodium falciparum [2] and 1.9 µM in the experiment with Leishmania donovani [3].

In the case of `C[C@@H]1CC[C@H]2[C@@H](CCCc3ccc(O)cc3)C(=O)O[C@@H]3O[C@@]4(C)CC[C@@H]1[C@]32OO4`, the IC50 with Plasmodium falciparum [1] is 0.0047 µM; with Plasmodium falciparum [2] it was 0.0079 µM; with Leishmania donovani [3], 44.7 µM. As for `C[C@@H]1CC[C@H]2[C@@H](CCCc3ccc(S(C)(=O)=O)cc3)C(=O)O[C@@H]3O[C@@]4(C)CCC1[C@]32OO4` (some centres not stated), the IC50 in the experiment on Plasmodium falciparum [1] was determined as 0.02 µM; in the experiment with Plasmodium falciparum [2], 0.0301 µM; in the experiment with Leishmania donovani [3], 53.8 µM. The compound `C[C@@H]1CC[C@H]2[C@@H](CCCc3cc(F)cc(F)c3)C(O)O[C@@H]3O[C@@]4(C)CC[C@@H]1[C@]32OO4` (some centres not stated) registered an IC50 with Leishmania donovani [3] of 33 µM. With `C[C@@H]1CC[C@H]2[C@H](CCCc3ccccc3)C(=O)O[C@@H]3O[C@@]4(C)CCC1[C@]32OO4` (some centres not stated), the IC50 in the experiment with Plasmodium falciparum [1] was 0.0034 µM; in the experiment with Plasmodium falciparum [2], 0.0104 µM; in the experiment with Leishmania donovani [3], 45.3 µM. As for `C[C@@H]1CC[C@H]2CC(=O)O[C@@H]3O[C@@]4(CCCc5ccc(Cl)cc5)CCC1[C@@]23OO4` (some centres not stated), the half-maximal inhibitory concentration (IC50) in the experiment on Leishmania donovani [3] was 11.1 µM.

`COc1ccc(CCC[C@H]2CO[C@@H]3O[C@@]4(C)CC[C@H]5[C@H](C)CC[C@@H]2[C@@]35OO4)cc1` showed an IC50 in the experiment on Leishmania donovani [3] of 17.4 µM. Regarding `C[C@@H]1CC[C@H]2CC(=O)N(Cc3ccccc3)[C@@H]3O[C@@]4(C)CC[C@@H]1[C@@]23OO4`, the IC50 in the experiment on Leishmania donovani [3] was determined as 56 µM.

Turning to `C[C@@H]1CC[C@H]2[C@H](CCCc3ccc(N(C)C)cc3)C(=O)O[C@@H]3O[C@@]4(C)CCC1[C@]32OO4` (some centres not stated), the IC50 in the experiment with Leishmania donovani [3] came to 88.3 µM. The same measure, in the same setting: to `N=C(N)c1ccc(OCCCCCOc2ccc(C(=N)N)cc2)cc1` [PENTAMIDINE] belongs 1.35 µM; to `C[C@@H]1CC[C@H]2CC(=O)N(Cc3ccc(Cl)cc3)[C@@H]3O[C@@]4(C)CC[C@@H]1[C@@]23OO4`, 25.5 µM; to `CCC[C@@]12CCC3[C@H](C)CC[C@H]4CC(=O)O[C@H](O1)[C@@]34OO2` (some centres not stated), 40.5 µM. With `C[C@@H]1CC[C@H]2CC(=O)N(CC(=O)OC(C)(C)C)[C@@H]3O[C@@]4(C)CC[C@@H]1[C@@]23OO4`, the IC50 in the experiment with Leishmania donovani [3] is 27.5 µM. In the case of `CCCC[C@H]1C(=O)O[C@@H]2O[C@@]3(C)CCC4[C@H](C)CC[C@@H]1[C@]42OO3` (some centres not stated), the 50% inhibitory concentration (IC50) in the experiment with Leishmania donovani [3] stood at 12.3 µM. Regarding `C[C@@H]1CC[C@H]2CC(O)O[C@@H]3O[C@@]4(C)CC[C@@H]1[C@@]23OO4` (some centres not stated), the IC50 in the experiment with Leishmania donovani [3] was 44.4 µM. On the same count and under the same terms, to `C[C@@H]1CC[C@H]2[C@@H](CCCc3ccc(Cl)cc3)C(O)O[C@@H]3O[C@@]4(C)CC[C@@H]1[C@]32OO4` (some centres not stated) belongs 4.7 µM. Regarding `C[C@@H]1CC[C@H]2[C@@H](CCCc3ccc(C(F)(F)F)cc3)CO[C@@H]3O[C@@]4(C)CC[C@@H]1[C@]32O4`, the NA result in the experiment with Leishmania donovani [4] is “inactive”. `C[C@@H]1CC[C@H]2[C@@H](CCCCc3ccccc3)C(=O)O[C@@H]3O[C@@]4(C)CCC1[C@]32OO4` (some centres not stated): the IC50 in the experiment on Leishmania donovani [3] stood at 7.5 µM. That is a single-digit micromolar value. With `CCCC[C@H]1C(=O)O[C@@H]2O[C@@]3(CCCCc4ccccc4)CCC4[C@H](C)CC[C@@H]1[C@]42OO3` (some centres not stated), the IC50 in the experiment on Leishmania donovani [3] stood at 4.5 µM. For `OC(c1cc(C(F)(F)F)nc2c(C(F)(F)F)cccc12)C1CCCCN1` (configuration not stated) [MEFLOQUINE], the results for the IC50 in the experiment on Plasmodium falciparum [1] and with Plasmodium falciparum [2] were 0.195 µM and 0.17 µM, respectively.

Regarding `C[C@@H]1CC[C@H]2[C@@H](CCCC(F)(F)F)C(=O)O[C@@H]3O[C@@]4(C)CCC1[C@]32OO4` (some centres not stated), in the experiment on Leishmania donovani [3], the IC50 is 79.3 µM. This lies in the double-digit micromolar range. In the experiment with Leishmania donovani [3], `C[C@@H]1CC[C@H]2[C@@H](CCc3ccccc3)C(=O)O[C@@H]3O[C@@]4(C)CCC1[C@]32OO4` (some centres not stated) yielded a half-inhibitory concentration (IC50) of 40.3 µM.

In the experiment on Leishmania donovani [3], `CC[C@H]1C(=O)O[C@@H]2O[C@@]3(C)CCC4[C@H](C)CC[C@@H]1[C@]42OO3` (some centres not stated) came in with an IC50 of 60.7 µM.

As for `CC[C@@]12CC[C@H]3[C@H](C)CC[C@H]4CC(=O)O[C@H](O1)[C@]43OO2`, 177 µM corresponded to half-maximal inhibition with Leishmania donovani [3] (IC50). This IC50 lies about 2.9-fold higher than the previous one. Still for that read-out and setting: then `COc1ccc(CCC[C@H]2C(=O)O[C@@H]3O[C@@]4(C)CCC5[C@H](C)CC[C@@H]2[C@]53OO4)cc1` (some centres not stated), with 12 µM. On the same count and under the same terms, to `CC(=O)O[C@@H]1O[C@@]2(C)CC[C@H]3[C@H](C)CCC[C@@]13OO2` belongs 148 µM; to `C[C@H]1[C@@H](O)O[C@@H]2O[C@@]3(C)CC[C@H]4[C@H](C)CC[C@@H]1[C@@]24OO3` [ARTENIMOL], 70.3 µM; to `C[C@@H]1[C@H](O)[C@@H](C)/C=C/C=C/C=C/C=C/C=C/C=C/C=C/[C@H](O[C@@H]2O[C@H](C)[C@@H](O)[C@H](N)[C@@H]2O)C[C@@H]2O[C@](O)(C[C@@H](O)C[C@@H](O)[C@H](O)CC[C@@H](O)C[C@@H](O)CC(=O)O[C@H]1C)C[C@H](O)[C@H]2C(=O)O` [AMPHOTERICIN B], 0.01 µM. For the compound `C[C@@H]1CC[C@H]2[C@@H](C)C(=O)O[C@@H]3OC(C)(C)OO[C@@]32C1`, the NA result with Leishmania donovani [4] was “inactive”. As to `C[C@@H]1CC[C@H]2[C@H](CCCc3cc(C(F)(F)F)cc(C(F)(F)F)c3)C(=O)O[C@@H]3O[C@@]4(C)CC[C@@H]1[C@]32OO4`, the results for the IC50 with Plasmodium falciparum [1] and with Plasmodium falciparum [2] were 0.0082 µM and 0.0126 µM, respectively. Moreover, the NA entry with Leishmania donovani [4] is “inactive”.

The compound `C[C@@H]1CC[C@H]2[C@@H](C)CO[C@@H]3OC4(C)CC[C@@H]1[C@]32OO4` (single isomer, unassigned) [DEOXOARTEMISININ] showed an IC50 in the experiment with Leishmania donovani [3] of 46.6 µM. As to `C[C@@H]1CC[C@H]2[C@@H](CCCc3cc(C(F)(F)F)cc(C(F)(F)F)c3)C(=O)O[C@@H]3O[C@@]4(C)CC[C@@H]1[C@]32OO4`, the results for the IC50 in the experiment on Plasmodium falciparum [1], in the experiment with Plasmodium falciparum [2] and with Leishmania donovani [3] were 0.016 µM, 0.0188 µM and 14.4 µM, respectively. Regarding `C[C@@H]1CC[C@H]2[C@@H](CCCc3cccc(F)c3)C(=O)O[C@@H]3O[C@@]4(C)CCC1[C@]32OO4` (some centres not stated), inhibition in the experiment on Leishmania donovani [3] was half-maximal at 3.7 µM (IC50). For the compound `C[C@@H]1CC[C@H]2[C@@H](CCCc3cccc(Cl)c3)C(O)O[C@@H]3O[C@@]4(C)CC[C@@H]1[C@]32OO4` (some centres not stated), in the experiment on Leishmania donovani [3], the IC50 came to 16.6 µM. Against the preceding compound, the IC50 is about 4.5-fold higher. `C[C@@H]1CC[C@H]2[C@@H](CCCc3ccc(C(F)(F)F)cc3)C(O)O[C@@H]3O[C@@]4(C)CC[C@@H]1[C@]32OO4` (some centres not stated) registered an IC50 in the experiment with Leishmania donovani [3] of 2.9 µM. This IC50 lies about 5.7-fold lower than the previous one. `CCOC1O[C@@H]2O[C@]3(C)CC[C@H]4[C@H](C)CC[C@@H]([C@H]1C)C24OO3` (some centres not stated) came in with an IC50 with Leishmania donovani [3] of 44.8 µM.

For the compound `CSc1ccc(CCC[C@H]2C(=O)O[C@@H]3O[C@@]4(C)CCC5[C@H](C)CC[C@@H]2[C@]53OO4)cc1` (some centres not stated), the IC50 worked out at 0.0508 µM in the experiment on Plasmodium falciparum [1], 0.0439 µM in the experiment with Plasmodium falciparum [2] and 1.4 µM with Leishmania donovani [3]. In the experiment on Leishmania donovani [3], `CC(C)CN1C(=O)C[C@@H]2CC[C@@H](C)[C@@H]3CC[C@@]4(C)OO[C@@]23[C@H]1O4` had an IC50 of 186 µM. For `C[C@@H]1CC[C@H]2[C@@H](CCC#N)C(=O)O[C@@H]3O[C@@]4(C)CCC1[C@]32OO4` (some centres not stated), the figures for the half-maximal inhibitory concentration (IC50) in the experiment with Plasmodium falciparum [1], with Plasmodium falciparum [2] and with Leishmania donovani [3] were 0.0149 µM, 0.0149 µM and 38.9 µM, respectively. `C[C@@H]1CC[C@H]2[C@@H](CCCc3ccc(Cl)cc3)CO[C@@H]3O[C@@]4(C)CC[C@@H]1[C@]32OO4` gave an IC50 in the experiment on Leishmania donovani [3] of 4.9 µM. As to `CC1(C)OO[C@]23CCCC[C@H]2[C@@H](CC(=O)O)C(=O)O[C@@H]3O1`, the NA entry with Leishmania donovani [4] was “inactive”. The compound `C=CC[C@H]1C(=O)O[C@@H]2O[C@@]3(C)CCC4[C@H](C)CC[C@@H]1[C@]42OO3` (some centres not stated) came in with an IC50 with Leishmania donovani [3] of 17.8 µM. The compound `C[C@@H]1CC[C@H]2CCO[C@@H]3O[C@@]4(C)CC[C@@H]1[C@@]23OO4` showed an IC50 in the experiment with Leishmania donovani [3] of 49.2 µM.
